In ChEMBL document CHEMBL4002632, “Development of gallic acid formazans as novel enoyl acyl carrier protein reductase inhibitors for the treatment of tuberculosis” (Bioorg Med Chem Lett, 2017):
Values after ≈ are worked out from the molar mass of the structure shown. Active and inactive are the calls of the source. The calls are words filed in the database; no cut-off is given here.

Experiments:
[1] = tested on: Pseudomonas aeruginosa; assay: Antibacterial activity against Pseudomonas aeruginosa at 50 to 100 ug/ml by cup plate agar diffusion method; type: functional
Outline: (§1)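 Tested at 50 and 100 μg/ml by cup-plate agar diffusion against E. coli, P. aeruginosa, S. aureus and B. subtilis.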

[2] = tested on: Mycobacterium tuberculosis; assay: Inhibition of Mycobacterium tuberculosis His6-tagged InhA expressed in Escherichia coli BL21 (DE3) assessed as decrease in NADH oxidation to NAD+ at 10 uM using 2-trans-decenoyl-CoA as substrate preincubated for 2 hrs followed by substrate and NADH addition measured for 1 min by spectrophotometric method relative to control
Outline: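 Recombinant MTB InhA expressed in E. coli and purified. DD-CoA reduction followed spectrophotometrically as NADH oxidation to NAD+. Fixed non-saturating NADH and DD-CoA, 1% DMSO. Compound at 10 μM; per cent inhibition relative to a no-inhibitor control, which set the maximal rate.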

[3] = tested on: Mycobacterium tuberculosis; assay: Antimycobacterial activity against Mycobacterium tuberculosis H37Rv ATCC 27294 by agar dilution method; type: functional
Outline: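 Growth of M. tuberculosis H37Rv (ATCC27294) on agar dilution. Compounds at 50 to 0.78 μg/ml in duplicate. MIC taken as the lowest concentration giving complete growth inhibition. Isoniazid, ethambutol and ofloxacin served as references.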

[4] = tested on: Escherichia coli; assay: Antibacterial activity against Escherichia coli at 50 to 100 ug/ml by cup plate agar diffusion method; type: functional; outline: as §1
[5] = tested on: Staphylococcus aureus; assay: Antibacterial activity against Staphylococcus aureus at 50 to 100 ug/ml by cup plate agar diffusion method; type: functional; outline: as §1
[6] = Cytotoxicity against mouse RAW264.7 cells assessed as growth inhibition at 100 uM after 72 hrs by MTT assay relative to control; type: cell-based; conditions: read-out: GI
Outline: (§2)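 RAW 264.7 mouse macrophage line exposed to compound at 100 and 50 μM for 72 h. Viability by MTT conversion to formazan. Reported as per cent inhibition.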

[7] = Cytotoxicity against mouse RAW264.7 cells assessed as growth inhibition at 50 uM after 72 hrs by MTT assay relative to control; type: cell-based; conditions: read-out: GI; outline: as §2
[8] = tested on: Bacillus subtilis; assay: Antibacterial activity against Bacillus subtilis at 50 to 100 ug/ml by cup plate agar diffusion method; type: functional; outline: as §1
[9] = tested on: Mycobacterium tuberculosis; assay: Antimycobacterial activity against Mycobacterium tuberculosis H37Rv-GFP infected in mouse RAW264.7 cells assessed as growth inhibition at 1 ug/ml after 5 days by confocal microscopic method; type: functional, cell-based
Outline: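 Intracellular M. tuberculosis in mouse macrophages. Initial screen at 0.1, 1 and 10 µg/ml.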

[10] = tested on: Mycobacterium tuberculosis; assay: Antimycobacterial activity against Mycobacterium tuberculosis H37Rv-GFP infected in mouse RAW264.7 cells after 5 days by confocal microscopic method; type: functional, cell-based; conditions: RAW264.7, 120 h
Outline: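 Intracellular M. tuberculosis in mouse macrophages. After initial screening at 0.1, 1 and 10 µg/ml, six doses between 0.1 and 1.0 µg/ml were tested to derive IC50.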

[11] = Inhibition of Mycobacterium tuberculosis His6-tagged InhA expressed in Escherichia coli BL21 (DE3) assessed as decrease in NADH oxidation to NAD+ using 2-trans-decenoyl-CoA as substrate preincubated for 2 hrs followed by substrate and NADH addition measured for 1 min by spectrophotometric method
Outline: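 Recombinant MTB InhA purified from E. coli. NADH oxidation during DD-CoA reduction read spectrophotometrically, with fixed non-saturating NADH and DD-CoA in 1% DMSO. IC50, the concentration halving enzyme velocity, determined for compounds giving over 50% inhibition at 10 μM.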

[12] = tested on: Mycobacterium tuberculosis; assay: Stabilization of Mycobacterium tuberculosis InhA assessed as change in melting temperature by sypro orange dye-based differential scanning fluorimetry
Outline: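 Differential scanning fluorimetry of InhA with ligand versus native protein. Heated from 25 °C to 95 °C in 0.1 °C steps with SYPRO Orange. Tm shift taken relative to native protein.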

Row | Compound | Activity [1] | inhibition [2] [%] | MIC [3] [µM] | Activity [4] | Activity [5] | inhibition at 72 h, 100 µM [6] [%] | inhibition at 72 h, 50 µM [7] [%] | Activity [8] | growth inhibition (GI) [9] | IC50 [10] [µg/mL] | IC50 [11] [µM] | ΔTm [12] [°C]
1 | O=C(N/N=C(/N=N/c1ccccc1)c1ccccc1)c1cc(O)c(O)c(O)c1 | inactive | 42.2 | 38.1 (≈ 14.3 µg/mL) | inactive | inactive | 41.4 | 13.6 | inactive | – | – | – | –
2 | COc1ccc(/N=N/C(=N/NC(=O)c2cc(O)c(O)c(O)c2)c2ccccc2)cc1 | inactive | 69.3 | 1.92 (≈ 0.781 µg/mL) | inactive | inactive | 15 | 4.51 | inactive | Active | 0.56 (≈ 1.38 µM) | 5.79 | –
3 | O=C(N/N=C(/N=N/c1ccc([N+](=O)[O-])cc1)c1ccccc1)c1cc(O)c(O)c(O)c1 | inactive | 57.1 | 7.42 (≈ 3.13 µg/mL) | inactive | inactive | 34.6 | 11.1 | inactive | – | – | 8.16 | –
4 | COc1ccccc1/N=N/C(=N/NC(=O)c1cc(O)c(O)c(O)c1)c1ccccc1 | inactive | 71.7 | 4 (≈ 1.63 µg/mL) | inactive | inactive | 52.7 | 46.5 | inactive | – | – | 6.66 | –
5 | Cc1ccccc1/N=N/C(=N/NC(=O)c1cc(O)c(O)c(O)c1)c1ccccc1 | inactive | 81.4 | 15.4 (≈ 6.01 µg/mL) | inactive | inactive | 41.5 | 32.7 | inactive | – | – | 3.32 | –
6 | O=C(N/N=C(/N=N/c1ccc(F)cc1)c1ccccc1)c1cc(O)c(O)c(O)c1 | inactive | 87.1 | 1.98 (≈ 0.78 µg/mL) | inactive | inactive | 23.7 | 11.8 | inactive | Active | 0.62 (≈ 1.57 µM) | 3.42 | –
7 | CC[C@@H](CO)NCCN[C@@H](CC)CO [ETHAMBUTOL] | – | – | 7.64 (≈ 1.56 µg/mL) | – | – | – | – | – | – | – | – | –
8 | O=C(N/N=C(/N=N/c1ccc(Cl)cc1Cl)c1ccccc1)c1cc(O)c(O)c(O)c1 | inactive | 73.2 | 1.75 (≈ 0.78 µg/mL) | inactive | inactive | 21.5 | 12.1 | inactive | Active | 0.35 (≈ 0.786 µM) | 5.22 | 2.8
9 | NNC(=O)c1ccncc1 [ISONIAZID] | – | – | 0.72 (≈ 0.0987 µg/mL) | – | – | – | – | – | – | – | – | –
10 | CC1COc2c(N3CCN(C)CC3)c(F)cc3c(=O)c(C(=O)O)cn1c23 (stereo not given) [OFLOXACIN] | – | – | 2.16 (≈ 0.781 µg/mL) | – | – | – | – | – | – | – | – | –
11 | O=C(N/N=C(/N=N/c1ccccc1Cl)c1ccccc1)c1cc(O)c(O)c(O)c1 | inactive | 57.1 | 15.2 (≈ 6.25 µg/mL) | inactive | inactive | 32.6 | 24.5 | inactive | – | – | 9.16 | –
12 | O=C(N/N=C(/N=N/c1ccccc1[N+](=O)[O-])c1ccccc1)c1cc(O)c(O)c(O)c1 | inactive | 62.3 | 14.8 (≈ 6.26 µg/mL) | inactive | inactive | 5.43 | 2.11 | inactive | – | – | 8.46 | –
